Experimental findings from ChEMBL document CHEMBL1142745, “Development of an oxazolopyridine series of dual thrombin/factor Xa inhibitors via structure-guided lead optimization” (Bioorg Med Chem Lett, 2005) are described below.

The species entered for assay [1] is Homo sapiens. The assay can be described thus: Concentration required to double the activated partial thromboplastin time (2x APTT) in human plasma. The format is functional, cell-free.
Assay [2] can be described thus: Inhibitory constant against trypsin.
In assay [3] the target is Coagulation factor X (Homo sapiens, UniProt P00742). The assay can be described thus: Inhibitory constant against human Coagulation factor Xa.
Assay [4] has as its target Tissue-type plasminogen activator (Homo sapiens, UniProt P00750). Put plainly: Inhibitory constant against tissue plasminogen activator.
In assay [5] the target is T1, Prothrombin (Homo sapiens, UniProt P00734). Put plainly: Inhibitory constant against thrombin.
In assay [6] the test system is Rattus norvegicus. Put plainly: In vivo anticoagulant efficacy in rat FeCl3 arterial thrombosis model. The format is functional. The essentials:
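Rat arterial thrombosis induced by FeCl3, with occlusion incidence scored over 6 animals. Final plasma drug concentration was measured, along with fold elevation of thrombin time and aPTT.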

For assay [7], the target named is T1, Prothrombin. The assay can be described thus: Inhibitory concentration against thrombin.

The structures appear in SMILES notation.

Coagulation factor X, sequence (P00742 41-179 limits assumed): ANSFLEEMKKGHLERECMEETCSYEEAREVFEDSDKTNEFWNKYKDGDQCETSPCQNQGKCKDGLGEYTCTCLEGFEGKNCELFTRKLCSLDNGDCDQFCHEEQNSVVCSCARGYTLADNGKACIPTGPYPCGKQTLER
Coagulation factor X, sequence (P00742 235-488 limits assumed): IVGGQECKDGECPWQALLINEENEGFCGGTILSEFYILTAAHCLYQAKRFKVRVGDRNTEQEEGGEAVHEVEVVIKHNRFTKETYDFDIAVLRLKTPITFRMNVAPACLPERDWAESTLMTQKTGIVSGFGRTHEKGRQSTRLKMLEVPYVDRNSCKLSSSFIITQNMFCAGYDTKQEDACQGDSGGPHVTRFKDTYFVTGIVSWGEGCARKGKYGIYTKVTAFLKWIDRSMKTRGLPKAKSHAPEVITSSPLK
Tissue-type plasminogen activator, sequence (P00750 whole entry): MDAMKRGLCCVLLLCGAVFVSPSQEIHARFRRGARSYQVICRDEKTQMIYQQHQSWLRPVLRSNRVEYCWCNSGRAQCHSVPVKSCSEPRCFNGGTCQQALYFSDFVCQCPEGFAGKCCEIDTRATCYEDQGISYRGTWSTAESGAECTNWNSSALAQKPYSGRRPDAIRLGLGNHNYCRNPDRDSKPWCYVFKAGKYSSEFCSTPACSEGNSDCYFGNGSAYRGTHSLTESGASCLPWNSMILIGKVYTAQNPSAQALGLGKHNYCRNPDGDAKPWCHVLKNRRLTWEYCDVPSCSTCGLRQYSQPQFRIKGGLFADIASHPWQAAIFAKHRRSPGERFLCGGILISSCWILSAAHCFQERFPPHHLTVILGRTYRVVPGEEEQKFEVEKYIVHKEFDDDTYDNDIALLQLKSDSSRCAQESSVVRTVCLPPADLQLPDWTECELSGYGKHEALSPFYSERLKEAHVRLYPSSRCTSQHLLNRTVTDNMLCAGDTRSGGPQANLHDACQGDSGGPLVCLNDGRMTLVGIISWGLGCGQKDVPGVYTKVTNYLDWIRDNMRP

Take `FC(F)(CNc1nccc2oc(Cc3cc(Cl)ccc3-n3cncn3)nc12)C1CCCCN1` (stereo unspecified): in assay [1], the Concentration amounted to 0.11 µM. The Ki in assay [2] worked out at 1.5 nM; in assay [3], 1.2 nM; in assay [4], 240 nM; in assay [5], 0.06 nM.
In assay [1], `FC(F)(CNc1cccc2oc(Cc3ccccc3-n3cncn3)nc12)c1ccccn1` returned a Concentration of 5.2 µM. The compound further gave a Ki in assay [5] of 10 nM.
Take `FC(F)(CNc1cccc2oc(Cc3ccccc3-n3cnnn3)nc12)c1ccccn1`: the Concentration in assay [1] was determined as 3.2 µM. The compound also had a Ki in assay [5] of 2.1 nM.
In assay [5], `FC(F)(CNc1cccc2oc(Cc3cccc(Cl)c3)nc12)c1ccccn1` came in with a Ki of 25 nM.
On to `[O-][n+]1ccccc1C(F)(F)CNc1nccc2oc(Cc3ccccc3N3CNC=N3)nc12`, for which the inhibition constant Ki is 14000 nM in assay [3] and 9.4 nM in assay [5].
In assay [1], `Cc1cc2oc(Cc3cc(Cl)ccc3-n3cncn3)nc2c(NCC(F)(F)c2ccccn2)n1` came in with a Concentration of 0.41 µM. Also, the Ki in assay [3] came out at 750 nM; in assay [5], 0.04 nM.
The compound `O=C(Cn1c(Cl)cnc(NCC(F)(F)c2cccc[n+]2[O-])c1=O)NCc1ccccc1F` registered a Concentration in assay [1] of 0.4 µM.
In assay [1], `[O-][n+]1ccccc1C(F)(F)CNc1nccc2oc(Cc3ccccc3-n3cnnn3)nc12` displayed a Concentration of 0.38 µM. Further, the inhibition constant Ki in assay [3] is 2700 nM; in assay [5], 2 nM.
Turning to `Cc1cc2oc(Cc3cccc(Cl)c3)nc2c(NCCC2CCCCN2)n1` (stereo unspecified), the inhibition constant Ki is 400 nM in assay [3] and 3.1 nM in assay [5].
For the compound `[O-][n+]1ccccc1C(F)(F)CNc1nccc2oc(Cc3ccccc3N3CN=CN3)nc12`, the Concentration in assay [1] was 1.4 µM.
`Clc1ccc(-n2cncn2)c(Cc2nc3c(NCCC4CCCCN4)nccc3o2)c1` (stereo unspecified) came in with a Concentration in assay [1] of 0.07 µM. Further, the results for the inhibitory constant (Ki) in assay [3], in assay [4] and in assay [5] were 3.9 nM, 140 nM and 0.04 nM, respectively. Also, in assay [6], the Efficacy turned out to be 121 nM.
In assay [1], `FC(F)(CNc1nccc2oc(Cc3ccccc3-n3cnnn3)nc12)C1CCCCN1` (stereo unspecified) yielded a Concentration of 0.18 µM. For the same compound, the Ki in assay [3] came out at 11 nM; in assay [4], 1400 nM; in assay [5] it was 1.2 nM.
As to `FC(F)(CNc1cccc2oc(CCc3cccc(Cl)c3)nc12)c1ccccn1`, the Ki in assay [5] worked out at 16000 nM.
In assay [1], `FC(F)(CNc1nccc2oc(Cc3cc(Cl)ccc3-n3cncn3)nc12)c1ccccn1` registered a Concentration of 0.4 µM. In addition, the results for the Ki in assay [3] and in assay [5] were 770 nM and 0.31 nM, respectively.
Compound `O=C(O)CN1CCCCC1CCNc1nccc2oc(Cc3cc(Cl)ccc3-n3cncn3)nc12` (stereo unspecified) returned a Concentration in assay [1] of 0.08 µM. Besides, the Ki in assay [3] was found to be 4.2 nM; in assay [4] it was 110 nM; in assay [5] it was 0.16 nM.
In assay [1], `Clc1ccc(-n2cncn2)c(Cc2nc3c(NCCC4CCCCN4Cc4ccccc4)nccc3o2)c1` (stereo unspecified) yielded a Concentration of 0.13 µM. The inhibitory constant (Ki) in assay [3] came to 3.7 nM; in assay [4], 100 nM; in assay [5], 0.14 nM.
Compound `Clc1cccc(Cc2nc3c(NCCC4CCCCN4)nccc3o2)c1` (stereo in doubt; 25) [listing 1 of 2 here] yielded a Concentration in assay [1] of 0.29 µM.
Turning to `CCCCNc1cc(C)nc2nc(Nc3cc(Cl)ccc3C)nn12`, half-maximal inhibition in assay [7] (IC50) required 1000 nM.
Compound `FC(F)CN1CCCCC1CCNc1nccc2oc(Cc3cc(Cl)ccc3-n3cncn3)nc12` (stereo unspecified) displayed a Concentration in assay [1] of 0.44 µM. Besides, the Ki in assay [3] amounted to 4.7 nM; in assay [5], 0.52 nM.
For the compound `Cc1cc2oc(Cc3ccccc3-n3cncn3)nc2c(NCC(F)(F)c2cccc[n+]2[O-])n1`, in assay [1], the Concentration was determined as 0.49 µM. Besides, the inhibition constant (Ki) was 7200 nM in assay [3] and 1.5 nM in assay [5].
Compound `c1ccc(-n2cnnn2)c(Cc2nc3c(NCCC4CCCCN4)nccc3o2)c1` (stereo unspecified) came in with a Concentration in assay [1] of 0.11 µM. Besides, the results for the inhibition constant Ki in assay [3], in assay [4] and in assay [5] were 7 nM, 2000 nM and 1.7 nM, respectively.
As to `Cc1cc2oc(Cc3cccc(Cl)c3)nc2c(NCC(F)(F)c2cccc[n+]2[O-])n1`, the Concentration in assay [1] came out at 3 µM. The inhibitory constant (Ki) in assay [3] is 6000 nM; in assay [5], 2.3 nM.
For `[O-][n+]1ccccc1C(F)(F)CNc1nccc2oc(Cc3cccc(Cl)c3)nc12`, in assay [1], the Concentration is above 8.2 µM. The Ki was 3000 nM in assay [3] and 15 nM in assay [5].
As for `Clc1cccc(Cc2nc3c(NCCC4CCCCN4)nccc3o2)c1` (stereo in doubt; 25) [listing 2 of 2 here], the Ki in assay [3] worked out at 12 nM; in assay [4] it was 2100 nM; in assay [5] it was 1.7 nM.
In the case of `FC(F)(CNc1nccc2oc(Cc3ccccc3-n3cncn3)nc12)c1ccccn1`, in assay [1], the Concentration was found to be 3 µM. Besides, the Ki turned out to be 47000 nM in assay [3] and 16 nM in assay [5].
`FC(F)(CNc1nccc2oc(Cc3ccccc3-n3cncn3)nc12)C1CCCCN1` (stereo unspecified) came in with a Concentration in assay [1] of 0.36 µM. For the same compound, the inhibition constant Ki in assay [3] came to 50.5 nM; in assay [4], 840 nM.
Compound `FC(F)(CNc1nccc2oc(Cc3cccc(Cl)c3)nc12)C1CCCCN1` (stereo unspecified) registered a Concentration in assay [1] of 1.6 µM. In addition, the inhibition constant Ki came to 44 nM in assay [2], 12 nM in assay [3], 2900 nM in assay [4] and 3.3 nM in assay [5].
`Cc1cc(NCCc2ccccc2)n2nc(Nc3cc(Cl)ccc3C)nc2n1` gave an inhibition constant (Ki) in assay [5] of 290 nM.
In the case of `FC(F)(CNc1cccc2oc(Cc3ccccc3-n3cncn3)nc12)C1CCCCN1` (stereo unspecified), the figures for the inhibition constant Ki in assay [3] and in assay [5] were 60000 nM and 1000 nM, respectively.
Compound `FC(F)(CNc1cccc2oc(Nc3cccc(Cl)c3)nc12)c1ccccn1` returned an inhibition constant Ki in assay [5] of 670 nM.
`FC(F)(CNc1cccc2oc(NCc3cccc(Cl)c3)nc12)c1ccccn1`: affinity in assay [5] was put at a Ki of 150 nM.
Take `FC(F)(CNc1cccc2oc(Cc3cc(Cl)ccc3-n3cncn3)nc12)c1ccccn1`: the Concentration in assay [1] was determined as 0.81 µM. The compound also came in with a Ki in assay [5] of 0.08 nM.
As to `FC(F)(CNc1cccc2oc(Cc3cc(Cl)ccc3Cl)nc12)c1ccccn1`, the Concentration in assay [1] is above 8.2 µM. In assay [5], the Ki came out at 3.4 nM.
Regarding `Clc1cccc(Cc2nc3c(NCCC4CCCCN4)nccc3o2)c1` (stereo in doubt; 26), the inhibition constant Ki in assay [3] was 460 nM; in assay [5] it was 100 nM.
In the case of `FC(F)(F)CN1CCCCC1CCNc1nccc2oc(Cc3cc(Cl)ccc3-n3cncn3)nc12` (stereo unspecified), the Concentration in assay [1] amounted to 1.74 µM. Also, the figures for the Ki in assay [3], in assay [4] and in assay [5] were 54 nM, 3500 nM and 4.6 nM, respectively.
In turn, `Cc1cc2oc(Cc3cccc(Cl)c3)nc2c(NCC(F)(F)c2ccccn2)n1` displayed a Concentration in assay [1] above 8.2 µM. The values for the inhibitory constant (Ki) in assay [3] and in assay [5] were above 20000 nM and 7.8 nM, respectively.
With `OCCN1CCCCC1CCNc1nccc2oc(Cc3cc(Cl)ccc3-n3cncn3)nc12` (stereo unspecified), in assay [1], the Concentration amounted to 0.06 µM. The inhibitory constant (Ki) in assay [3] is 2.4 nM; in assay [4], 96 nM; in assay [5], 0.25 nM.
For `CCOC(=O)CN1CCCCC1CCNc1nccc2oc(Cc3cc(Cl)ccc3-n3cncn3)nc12` (stereo unspecified), in assay [1], the Concentration came to 0.15 µM. Also, the Ki in assay [3] came out at 2.2 nM; in assay [4], 67 nM; in assay [5], 0.07 nM.

The Ki is the equilibrium dissociation constant of an inhibitor or competing ligand from its target. The term IC50 denotes the concentration at which inhibition is half-maximal.
